The values below come from ChEMBL document CHEMBL3108757, “Synthesis and cytostatic evaluation of 4-N-alkanoyl and 4-N-alkyl gemcitabine analogues” (J Med Chem, 2014).

Data set [1] concerns CCRF-CEM. As to the kind of experiment: Cytostatic activity against human CEM cells after 3 days by coulter counter analysis. The data set is classed as functional, cell-based. Particulars: 72 h; call rule not given here. In short, it runs like this: (§1)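 CEM T-lymphocyte cultures exposed to compound, 3 days at 37 °C; living cells counted by Coulter counter; IC50 is the concentration inhibiting proliferation by 50%.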

The subject of data set [2] is CCRF-CEM. In words: Cytostatic activity against human dCK-deficient CEM cells after 3 days by coulter counter analysis. The data set is classed as functional, cell-based. The note with it: 72 h. In outline: as §1
A further data set has as its system L1210. In words: Cytostatic activity against mouse L1210 cells after 2 days by coulter counter analysis. The data set is classed as functional, cell-based. Particulars: L1210, 48 h. In short, it runs like this:
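Murine leukemia L1210 cultures exposed to compound, 2 days at 37 °C; living cells counted by Coulter counter; IC50 is the concentration inhibiting proliferation by 50%.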

The next data set deals with HeLa. As to the kind of experiment: Cytostatic activity against human HeLa cells after 4 days by coulter counter analysis. The class given is functional, cell-based. The note with it: 96 h. In outline:
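HeLa cervix carcinoma cultures exposed to compound, 4 days at 37 °C; viable cells counted by Coulter counter; IC50 is the concentration giving 50% inhibition of proliferation.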

The next data set concerns MCF7. In words: Cytostatic activity against human MCF7 cells after 4 days by coulter counter analysis. Particulars: MCF7, 96 h.
Data set [3] concerns CCRF-CEM. In words: Ratio of IC50 for human dCK-deficient CEM cells to IC50 for human CEM cells. The data set is classed as functional.
In data set [4] the test system is Serum. As to the kind of experiment: Metabolic stability in human serum assessed as dFdU formation at 100 uM up to 240 mins by HPLC analysis. The class given is ADME, cell-free. Particulars: 4 h. In short, it runs like this:
(§2)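 Compound at 100 μM in 50% human serum in PBS, 37 °C; aliquots taken at 0, 60 and 240 min; reverse-phase RP-18 HPLC (acetonitrile/H₂O) resolving dFdU and gemcitabine.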

Data set [5] concerns the target Deoxycytidine kinase (Homo sapiens) (UniProt P27707). As to the kind of experiment: Activity at recombinant dCK (unknown origin) at 100 uM by HPLC analysis.
For data set [6], the system named is Serum. In words: Prodrug conversion in human serum assessed as gemicitabine formation at 100 uM by HPLC analysis. The class given is ADME, cell-free. In outline: as §2
Data set [7] deals with Serum. As to the kind of experiment: Prodrug conversion in human serum assessed as dFdU formation at 100 uM up to 240 mins by HPLC analysis. The class given is ADME, cell-free. The note with it: 4 h. In outline: as §2
In data set [8] the test system is Liver. As to the kind of experiment: Prodrug conversion in mouse liver at 100 uM after 2 hrs by HPLC analysis. The data set is classed as ADME, tissue-based. In outline:
(§3)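 Compound at 100 μM in murine liver extract in PBS, 37 °C; sampled at 0, 30 and 120 min; reverse-phase RP-18 HPLC (acetonitrile/H₂O) resolving dFdU and gemcitabine.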

The test system of data set [9] is Liver. As to the kind of experiment: Prodrug conversion in mouse liver assessed as dFdU formation at 100 uM after 2 hrs by HPLC analysis. The class given is ADME, tissue-based. In outline: as §3
The test system of data set [10] is Liver. In words: Prodrug conversion in mouse liver assessed as gemicitabine formation at 100 uM by HPLC analysis. The data set is classed as ADME, tissue-based. In outline:
as §3

For data set [11], the system named is Liver. As to the kind of experiment: Prodrug conversion in mouse liver assessed as dFdU formation at 100 uM by HPLC analysis. The class given is ADME, tissue-based. In short, it runs like this:
as §3

The structures appear in SMILES notation.

Deoxycytidine kinase (Homo sapiens), sequence (P27707 whole entry, looked up): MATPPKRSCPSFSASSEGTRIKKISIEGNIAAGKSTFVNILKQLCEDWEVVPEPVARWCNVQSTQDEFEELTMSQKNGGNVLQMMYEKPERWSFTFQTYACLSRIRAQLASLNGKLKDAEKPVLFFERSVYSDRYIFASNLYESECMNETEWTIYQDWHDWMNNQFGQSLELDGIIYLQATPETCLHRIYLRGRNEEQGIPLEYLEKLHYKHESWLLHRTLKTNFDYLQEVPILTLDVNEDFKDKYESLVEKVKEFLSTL

Take `C=CCCCCCCC(=O)Nc1ccn([C@@H]2O[C@H](CO)[C@@H](O)C2(F)F)c(=O)n1`: the IC50 (as a rule, the concentration at which inhibition is half-maximal) was 140 nM in the data set on CCRF-CEM [1]; 20 µM in the data set with CCRF-CEM [2]; 24 nM in the data set with L1210; 42 nM in the data set with HeLa; 7.9 nM with MCF7.

For `CCCC(CCC)C(=O)Nc1ccn([C@@H]2O[C@H](CO)[C@@H](O)C2(F)F)c(=O)n1` [LY-2334737], the 50% inhibitory concentration (IC50) is 5200 nM in the data set on CCRF-CEM [1]; 161 µM in the data set with CCRF-CEM [2]; 1100 nM with L1210; 760 nM with HeLa; 550 nM in the data set on MCF7.

As to `C=CCCCCCCCCCNc1ccn([C@@H]2O[C@H](CO)[C@@H](O)C2(F)F)c(=O)n1`, the IC50 is 13000 nM in the data set on CCRF-CEM [1]; 60 µM in the data set on CCRF-CEM [2]; 7000 nM with L1210; 3400 nM with HeLa; 28000 nM in the data set with MCF7. In addition, the Ratio IC50 in the data set with CCRF-CEM [3] amounted to 4.6.

Turning to `Nc1ccn([C@@H]2O[C@H](CO)[C@@H](O)C2(F)F)c(=O)n1` [GEMCITABINE], the Stability entry in the data set on Serum [4] was “Unstable”. The Activity in [5] stood at 15%. For the same molecule, the IC50 was determined as 69 nM with CCRF-CEM [1]; 7.6 µM in the data set with CCRF-CEM [2]; 13 nM in the data set with L1210; 9.9 nM in the data set with HeLa; 7.2 nM in the data set on MCF7.

As for `CCCCCCCCCCC(=O)Nc1ccn([C@@H]2O[C@H](CO)[C@@H](O)C2(F)F)c(=O)n1`, the half-maximal inhibitory concentration (IC50) with CCRF-CEM [1] is 60 nM; with CCRF-CEM [2], 5.8 µM; with L1210, 14 nM; with HeLa it was 8.9 nM; with MCF7, 5.3 nM.

Turning to `O=c1nc(NCCCCCCCCCCCO)ccn1[C@@H]1O[C@H](CO)[C@@H](O)C1(F)F`, the Stability result in the data set with Serum [6], in the data set with Serum [7], in the data set on Liver [8] and with Liver [9] was “Stable” in each case. In addition, the 50% inhibitory concentration (IC50) in the data set with CCRF-CEM [1] was 86000 nM; in the data set on CCRF-CEM [2], 140 µM; with L1210, 29000 nM; in the data set with HeLa it was 22000 nM; with MCF7 it was 27000 nM. The “Ratio IC50” value with CCRF-CEM [3] came to 2.

On to `O=c1nc(NCCCCCCCCCCCF)ccn1[C@@H]1O[C@H](CO)[C@@H](O)C1(F)F`, for which the IC50 in the data set on CCRF-CEM [1] is 28000 nM; in the data set with CCRF-CEM [2], 134 µM; with L1210 it was 28000 nM; with HeLa, 17000 nM; with MCF7, 26000 nM. Also, the Ratio IC50 in the data set on CCRF-CEM [3] is 4.8.

In the case of `O=C(CCCCCCCCCCF)Nc1ccn([C@@H]2O[C@H](CO)[C@@H](O)C2(F)F)c(=O)n1`, the Activity in data set [5] was under 1%. For the same molecule, the half-inhibitory concentration (IC50) in the data set with CCRF-CEM [1] stood at 59 nM; in the data set with CCRF-CEM [2] it was 7.2 µM; in the data set with L1210 it was 53 nM; with HeLa, 11 nM; in the data set on MCF7, 7.7 nM.

For the molecule `C=CCCCCCCCCCCC(=O)Nc1ccn([C@@H]2O[C@H](CO)[C@@H](O)C2(F)F)c(=O)n1`, the Activity in [5] was under 1%. The 50% inhibitory concentration (IC50) with CCRF-CEM [1] worked out at 69 nM; with CCRF-CEM [2] it was 6.8 µM; in the data set on L1210, 21 nM; in the data set with HeLa it was 13 nM; with MCF7, 7.9 nM.

Turning to `C=CCCCCCCCCC(=O)Nc1ccn([C@@H]2O[C@H](CO)[C@@H](O)C2(F)F)c(=O)n1`, the IC50 in the data set with CCRF-CEM [1] was 71 nM; with CCRF-CEM [2], 12 µM; in the data set with L1210, 18 nM; in the data set with HeLa, 12 nM; in the data set on MCF7 it was 6.2 nM.

Take `O=C(CCCCCCCCCCO)Nc1ccn([C@@H]2O[C@H](CO)[C@@H](O)C2(F)F)c(=O)n1`: the Drug metabolism entry in the data set with Serum [6], in the data set on Serum [7], with Liver [10] and with Liver [11] was “Active” in each case. For the same molecule, the half-maximal inhibitory concentration (IC50) amounted to 240 nM in the data set with CCRF-CEM [1]; 19 µM in the data set on CCRF-CEM [2]; 23 nM in the data set on L1210; 49 nM in the data set with HeLa; 8.1 nM in the data set with MCF7.
